Laboratory results: ChEMBL document CHEMBL1123569 (J Med Chem, 1987)
*1 amine or outer side, *2 acyl side, *3 side chain or, on linkers, in order; H or OH if unused. Where a SMILES comes first, the peptide text is derived from it. [ ]: non-standard residue; d: D form. The star is where a group is joined. ξ: configuration not given here. Met(O2) = CS(=O)(=O)CC[C@H](N)C(=O)O; Sta = CC(C)C[C@H](N)[C@@H](O)CC(=O)O; X1 = O=C(C(N[*:1])c1cccs1)[*:2]; ξGly(cPent) = NC(C(=O)O)C1CCCC1; Cha = N[C@@H](CC1CCCCC1)C(=O)O; Isovaleryl = CC(C)CC(=O)*; ξChg = NC(C(=O)O)C1CCCCC1; ξPhg = NC(C(=O)O)c1ccccc1; Nle = CCCC[C@H](N)C(=O)O; Boc = CC(C)(C)OC(=O)*; Bn = c1ccc(C*)cc1; X2 = c1cncc(C*)c1

Biological target: T1, Renin (Homo sapiens, UniProt P00797)
T1 sequence (P00797 whole entry): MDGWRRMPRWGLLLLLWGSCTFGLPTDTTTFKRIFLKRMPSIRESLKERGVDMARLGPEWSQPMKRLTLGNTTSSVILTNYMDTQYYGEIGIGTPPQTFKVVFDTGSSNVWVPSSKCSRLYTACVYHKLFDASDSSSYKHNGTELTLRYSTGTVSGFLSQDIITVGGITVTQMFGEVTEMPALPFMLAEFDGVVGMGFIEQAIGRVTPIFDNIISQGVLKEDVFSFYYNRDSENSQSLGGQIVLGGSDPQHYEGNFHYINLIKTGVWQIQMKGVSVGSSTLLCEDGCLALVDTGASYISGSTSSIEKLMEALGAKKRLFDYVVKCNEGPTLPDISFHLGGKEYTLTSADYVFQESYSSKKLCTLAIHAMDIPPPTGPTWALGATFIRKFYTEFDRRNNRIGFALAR
Assay: Inhibition of human plasma renin
Type: cell-free
Outline: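 Enriched human plasma renin preparation, substrate its own endogenous angiotensinogen (about 2×10^-6 M). Inhibitor added over a range of increasing concentrations. Angiotensin I released was quantified by RIA. With substrate held constant across the series, IC50 is treated as linearly proportional to Ki.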

SMILES | IC50
COC(=O)C[C@H](O)[C@H](CC(C)C)NC(=O)[C@H](C)NC(=O)C[C@H](O)[C@H](CC(C)C)NC(=O)[C@H](Cc1ccccc1)NC(=O)[C@H](Cc1ccccc1)NC(C)=O (Ac-FF[Sta]A[Sta]-OMe) | 1410 nM
COC(=O)C[C@H](O)[C@H](CC(C)C)NC(=O)[C@H](C)NC(=O)C[C@H](O)[C@H](CC(C)C)NC(=O)[C@H](CCSC)NC(=O)[C@H](Cc1ccccc1)NC(=O)OC(C)(C)C (Boc-FM[Sta]A[Sta]-OMe) | 316 nM
COC(=O)C[C@H](O)[C@H](CC(C)C)NC(=O)[C@H](C)NC(=O)C[C@H](O)[C@H](CC(C)C)NC(=O)[C@H](CC(N)=O)NC(=O)[C@H](Cc1ccccc1)NC(=O)OC(C)(C)C (Boc-FN[Sta]A[Sta]-OMe) | 1200 nM
COC(=O)C[C@H](O)[C@H](CC(C)C)NC(=O)[C@H](C)NC(=O)C[C@H](O)[C@H](CC(C)C)NC(=O)[C@H](CCC(N)=O)NC(=O)[C@H](Cc1ccccc1)NC(=O)OC(C)(C)C (Boc-FQ[Sta]A[Sta]-OMe) | 316 nM
COC(=O)C[C@H](O)[C@H](CC(C)C)NC(=O)[C@H](C)NC(=O)C[C@H](O)[C@H](CC(C)C)NC(=O)[C@H](COCc1ccccc1)NC(=O)[C@H](Cc1ccccc1)NC(=O)OC(C)(C)C (Boc-FS(Bn)[Sta]A[Sta]-OMe) | 174 nM
CCOC[C@H](NC(=O)[C@H](Cc1ccccc1)NC(=O)OC(C)(C)C)C(=O)N[C@@H](CC(C)C)[C@@H](O)CC(=O)N[C@@H](C)C(=O)N[C@@H](CC(C)C)[C@@H](O)CC(=O)OC (Boc-FS(Et)[Sta]A[Sta]-OMe) | 112 nM
COC(=O)C[C@H](O)[C@H](CC(C)C)NC(=O)[C@H](C)NC(=O)C[C@H](O)[C@H](CC(C)C)NC(=O)[C@H](COCc1cccnc1)NC(=O)[C@H](Cc1ccccc1)NC(=O)OC(C)(C)C (Boc-FS(X2)[Sta]A[Sta]-OMe) | 316 nM
COC(=O)C[C@H](O)[C@H](CC(C)C)NC(=O)[C@H](C)NC(=O)C[C@H](O)[C@H](CC(C)C)NC(=O)[C@H](CO)NC(=O)[C@H](Cc1ccccc1)NC(=O)OC(C)(C)C (Boc-FS[Sta]A[Sta]-OMe) | 437 nM
COC(=O)C[C@H](O)[C@H](CC(C)C)NC(=O)[C@H](C)NC(=O)C[C@H](O)[C@H](CC(C)C)NC(=O)[C@H](Cc1c[nH]c2ccccc12)NC(=O)[C@H](Cc1ccccc1)NC(=O)OC(C)(C)C (Boc-FW[Sta]A[Sta]-OMe) | 120 nM
COC(=O)C[C@H](O)[C@H](CC(C)C)NC(=O)[C@H](C)NC(=O)C[C@H](O)[C@H](CC(C)C)NC(=O)[C@H](Cc1ccc(OCc2ccccc2)cc1)NC(=O)[C@H](Cc1ccccc1)NC(=O)OC(C)(C)C (Boc-FY(Bn)[Sta]A[Sta]-OMe) | 1410 nM
COC(=O)C[C@H](O)[C@H](CC(C)C)NC(=O)[C@H](C)NC(=O)C[C@H](O)[C@H](CC(C)C)NC(=O)[C@H](CC1CCCCC1)NC(=O)[C@H](Cc1ccccc1)NC(=O)OC(C)(C)C (Boc-F[Cha][Sta]A[Sta]-OMe) | 490 nM
COC(=O)C[C@H](O)[C@H](CC(C)C)NC(=O)[C@H](C)NC(=O)C[C@H](O)[C@H](CC(C)C)NC(=O)[C@H](CCS(C)(=O)=O)NC(=O)[C@H](Cc1ccccc1)NC(=O)OC(C)(C)C (Boc-F[Met(O2)][Sta]A[Sta]-OMe) | 10000 nM
CCCC[C@H](NC(=O)[C@H](Cc1ccccc1)NC(=O)OC(C)(C)C)C(=O)N[C@@H](CC(C)C)[C@@H](O)CC(=O)N[C@@H](C)C(=O)N[C@@H](CC(C)C)[C@@H](O)CC(=O)O (Boc-F[Nle][Sta]A[Sta]-OH) | 30.2 nM
CCCC[C@H](NC(=O)[C@H](Cc1ccccc1)NC(=O)OC(C)(C)C)C(=O)N[C@@H](CC(C)C)[C@@H](O)CC(=O)N[C@@H](C)C(=O)N[C@@H](CC(C)C)[C@@H](O)CC(=O)OC (Boc-F[Nle][Sta]A[Sta]-OMe) | 120 nM
COC(=O)C[C@H](O)[C@H](CC(C)C)NC(=O)[C@H](C)NC(=O)C[C@H](O)[C@H](CC(C)C)NC(=O)C(NC(=O)[C@H](Cc1ccccc1)NC(=O)OC(C)(C)C)c1cccs1 (some centres undefined) (Boc-F[X1][Sta]A[Sta]-OMe) | 251 nM
COC(=O)C[C@H](O)[C@H](CC(C)C)NC(=O)[C@H](C)NC(=O)C[C@H](O)[C@H](CC(C)C)NC(=O)C(NC(=O)[C@H](Cc1ccccc1)NC(=O)OC(C)(C)C)C1CCCCC1 (some centres undefined) (Boc-F[ξChg][Sta]A[Sta]-OMe) | 151 nM
COC(=O)C[C@H](O)[C@H](CC(C)C)NC(=O)[C@H](C)NC(=O)C[C@H](O)[C@H](CC(C)C)NC(=O)C(NC(=O)[C@H](Cc1ccccc1)NC(=O)OC(C)(C)C)C1CCCC1 (some centres undefined) (Boc-F[ξGly(cPent)][Sta]A[Sta]-OMe) | 37.2 nM
COC(=O)C[C@H](O)[C@H](CC(C)C)NC(=O)[C@H](C)NC(=O)C[C@H](O)[C@H](CC(C)C)NC(=O)C(NC(=O)[C@H](Cc1ccccc1)NC(=O)OC(C)(C)C)c1ccccc1 (some centres undefined) (Boc-F[ξPhg][Sta]A[Sta]-OMe) | 93.3 nM
COC(=O)C[C@H](O)[C@H](CC(C)C)NC(=O)[C@H](C)NC(=O)C[C@H](O)[C@H](CC(C)C)NC(=O)[C@H](Cc1ccccc1)NC(=O)[C@H](Cc1ccccc1)NC(=O)CC(C)C (Isovaleryl-FF[Sta]A[Sta]-OMe) | 316 nM
